FLuc act counter – firefly luciferase counter-screen for stimulation assays; ATPlite luciferase biochemical, luminescence, 10 min; 0 = ATP-free wells, 1 = DMSO control; 200,000 tested, under 10 active; AID 1027; P08659; activation factor at 10 µM;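 active means luciferase activation factor, scaled between plate controls, of at least 2 with compound at 10 µM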
Target sequence (P08659 whole entry, looked up): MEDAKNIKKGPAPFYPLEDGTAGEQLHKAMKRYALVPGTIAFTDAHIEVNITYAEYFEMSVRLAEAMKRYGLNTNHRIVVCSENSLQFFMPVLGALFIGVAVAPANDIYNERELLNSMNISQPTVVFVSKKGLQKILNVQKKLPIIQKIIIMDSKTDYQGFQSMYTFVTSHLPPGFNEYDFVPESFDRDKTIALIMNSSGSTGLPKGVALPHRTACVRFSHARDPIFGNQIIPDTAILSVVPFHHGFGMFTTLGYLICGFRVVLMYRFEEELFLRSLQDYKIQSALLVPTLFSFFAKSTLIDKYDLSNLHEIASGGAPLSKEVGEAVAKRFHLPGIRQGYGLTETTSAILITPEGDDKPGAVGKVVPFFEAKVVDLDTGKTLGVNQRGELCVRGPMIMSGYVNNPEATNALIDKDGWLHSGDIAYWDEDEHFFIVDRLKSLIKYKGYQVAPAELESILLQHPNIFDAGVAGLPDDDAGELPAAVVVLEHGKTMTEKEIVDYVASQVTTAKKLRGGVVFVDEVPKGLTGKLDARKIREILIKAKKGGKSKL
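System: cell-free luciferase reagent; medium: PBS as buffer for the ATP substrate; doses: test compounds dosed from 2 mM stocks in 100% DMSO; incubation: 10 min, room temperature; measured by: luminescence from luciferase reaction; read-out: luciferase activation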
FLuc inh counter – Photinus pyralis luciferase inhibition counter-screen. ATPLite firefly luciferase biochemical luminescence, 10 min. inhibition, % at 10 µM. P08659. 1.5% of 200,000 active;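 active means inhibition above about 50% when tested at 10 µM, limit read from the data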
APP 5'UTR act – activates APP 5'UTR luciferase reporter; SH-SY5Y APP 5'UTR luciferase reporter, luminescence; zero percent = DMSO vehicle wells; activation, % at 2 µM; 1% of 190,000 active; AID 1276;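 active means activation above a set limit, based on mean plus 3 SD of controls, cut at about 140% in these data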
NF-kB neuron act – compounds increasing NF-kB expression in human neuronal cells. fold change at 12.5 µM. 1.6% of 190,000 active. NF-kB reporter expression; stronger effect = higher value. AID 1239; in the data active means fold change above about 3.3
STAT1 activator – activators of IFN-gamma induced STAT1 signaling; NIH 3T3 STAT1-luciferase reporter, luminescence; 100% = IFN-gamma alone, no compound; 2.6% of 200,000 active; activation (% of control), % at 5.5 µM;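 active means activation above the screen-wide mean activation plus 3 SD, cut at about 130% in these data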;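 further: raw ratio to IFN-gamma control signal so 100% means no change and 0% no light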
STAT1 act conf – confirmation of STAT1 signaling activators; shares compounds with STAT1 activator; NIH 3T3 STAT1-luciferase reporter, IFN-gamma potentiation, luminescence; 100% = IFN-gamma EC80 alone, no compound; activation (% of control), % at 5.7 µM; 97% of 1,200 active; AID 1262;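 active means activation above a set limit carried over from the earlier primary STAT1 screen, cut at about 140% in these data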;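 further: simple ratio to median IFN-gamma plus DMSO wells so 0% means no light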
NFkB act STAT1ct – NF-kappaB activation in STAT1 activator counter-screen; HEK293T NF-kB luciferase reporter, TNF-alpha stimulated, luminescence; 100% = TNF-alpha with vehicle only; 43% of 1,200 active; AID 1306; shares compounds with STAT1 activator; activation (% of control), % at 5.7 µM;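 active means activation above the mean of solvent-only control wells plus 3 SD, set per campaign, cut at about 130% in these data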;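 further: TNF-alpha given at a submaximal dose yielding about 80% of full reporter signal; values are well signal over median control so 100% means no change and 0% no light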
STAT3 act 2 – counter-screen for STAT1 activators: human STAT3 activation. U3A cells STAT3-luciferase reporter, IL-6, luminescence; cells lack STAT1; 100 = IL-6 alone, no compound effect. shares compounds with STAT1 activator. 46% of 1,200 active. AID 1316. activation (% of control), % at 5.7 µM;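 active means activation above the solvent-only control well mean plus 3 SD, set per plate batch, cut at about 110% in these data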;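 further: 0% = no luminescence and 100% = median IL-6 plus DMSO wells; higher means more STAT3 reporter activation so hits are non-selective activators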
* hit, by the source's call; . = no result given. Rows were chosen to be rich in hits. Some 4.1% of all compounds tested hit in one or more screens of this group.

SMILES	FLuc act counter	FLuc inh counter	APP 5'UTR act	NF-kB neuron act	STAT1 activator	STAT1 act conf	NFkB act STAT1ct	STAT3 act 2
COc1cc(C=C2C(=O)NC(=O)NC2=O)ccc1OCc1ccc([N+](=O)[O-])cc1	0.5	52*	2	3.4*	152*	175*	136*	122*
N#CC1=C(N)Oc2c(c(=O)sc3ccccc23)C1c1cccnc1 (centres undefined)	1	-5	9	0.99	72	.	.	.
O=C1NC(=O)C(=Cc2ccc(Oc3ccc([N+](=O)[O-])cc3)cc2)C(=O)N1	1	-2	17	1.2	109	.	.	.
COc1ccc(-c2cc(=NCCC(=O)O)c3cc(C)ccc3o2)cc1	0.9	13	145*	3.7*	153*	154*	131	103
COc1ccc(-c2cc(=Nc3ccccc3)c3cc(C)ccc3o2)cc1	0.8	23	134	8.6*	165*	143*	132	97
O=C(c1cc2c(s1)-c1ccccc1OC2)N1CCC2(CC1)OCCO2	1	2	142*	3.9*	158*	196*	134*	119*
COc1ccc(-c2cc(=O)c3c(OC)c(OC)c(OC)cc3o2)cc1	1	5	2	0.82	104	.	.	.
O=C(c1ccc2nc3ccc(Cl)cc3c(=O)n2c1)N1CCC2(CC1)OCCO2	.	.	7	.	101	.	.	.

Screening data from PubChem BioAssay.
